Results published in ChEMBL document CHEMBL3124940, “Design, synthesis and biological evaluation of D-ring opened galantamine analogs as multifunctional anti-Alzheimer agents” (Eur J Med Chem, 2014).
Active and inactive are the calls of the source. No cut-off for these calls is given here.

Key:
[1] = test system: PC-12; experiment: Neuroprotective activity in rat PC12 cells assessed as decrease in amyloid beta (1 to 42)-induced cytotoxicity after 24 hrs by MTT assay; format: functional, cell-based
Summary of the method: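 PC12 cells in F-12 with 10% FBS at 37 °C, 5% CO2, plated at 2000 cells/well and grown 24 h. Compound added (final 0.008–10 µM, DMSO below 0.5%) with Aβ42 (final 5 µM), 24 h at 37 °C. Aβ42 prepared by HFIP treatment, dried, taken up to 100 µM in F-12 and held 4 °C for 24 h. MTT for 4 h, DMSO solubilization, read at 540 nm; reported as % of control, three independent trials, mean ± SEM.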

[2] = test system: Rattus norvegicus; experiment: Toxicity in Wistar rat assessed as GSH level in brain at 1 umol/100 g body weight, ip by fluorometric analysis relative to control; format: organism-based; conditions: in vivo
[3] = test system: Rattus norvegicus; experiment: Toxicity in Wistar rat assessed as ethoxyresorufin-O-deethylation activity in liver measured as resorufin level at 1 umol/100 g body weight, ip by fluorometric analysis relative to control; format: organism-based; conditions: in vivo
Summary of the method: (§1)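 Rats dosed i.p.; after 24 h, liver homogenized 1:3 w/v in 0.1 M sodium phosphate pH 7.4 and centrifuged at 9000 × g, 4 °C, 20 min. Supernatant protein determined by the Biuret method. Ethoxyresorufin-O-deethylation measured fluorometrically as resorufin formed.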

[4] = test system: Rattus norvegicus; experiment: Toxicity in Wistar rat assessed as GSH level in liver at 6 umol/100 g body weight, ip by fluorometric analysis relative to control; format: organism-based; conditions: in vivo
[5] = test system: Rattus norvegicus; experiment: Toxicity in Wistar rat assessed as GSSG level in brain at 1 umol/100 g body weight, ip by fluorometric analysis relative to control; format: organism-based; conditions: in vivo
Summary of the method: (§2)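 Rats dosed i.p.; tissues taken after 24 h. For GSH/GSSG, tissue homogenized in 11 volumes of 0.2 M sodium phosphate (5 mM EDTA, pH 8.0) plus 4 volumes of 25% metaphosphoric acid and centrifuged 12 000 × g, 4 °C, 30 min; supernatant read photometrically (GSH) or fluorometrically (GSSG). Lipid peroxidation products measured as TBARS in 19-volume ice-cold saline homogenates, fluorometrically.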

[6] = test system: Rattus norvegicus; experiment: Toxicity in Wistar rat assessed as GSSG level in brain at 6 umol/100 g body weight, ip by fluorometric analysis relative to control; format: organism-based; conditions: in vivo; summary of the method: as §2
[7] = test system: Rattus norvegicus; experiment: Antialzheimer activity in Wistar rat scopolamine-induced cognition impairment model assessed as decrease in amount of errors plus baits not found during exploration at 1 umol/100 g body weight, ip treated for 5 mins prior to scopolamine-challenge measured after 20 to 120 mins by eight-arm radial maze test; format: functional, organism-based
Summary of the method: (§3)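 Female 60-day-old Wistar rats (Han:Wist) trained in an eight-arm radial maze to error-free trials under 60 s on three consecutive days; each animal served as its own control. Test agent given i.p. in saline 5 min before scopolamine (0.05 mg/100 g b. wt., i.p. in saline). Errors plus baits not found after 10 min, and total searching time, recorded before and 20, 60, 120 min after scopolamine; n = 14, mean ± SEM.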

[8] = test system: Rattus norvegicus; experiment: Toxicity in Wistar rat assessed as GSH level in kidney at 6 umol/100 g body weight, ip by fluorometric analysis relative to control; format: organism-based; conditions: in vivo
[9] = Induction of nitric oxide release in PBS at 100 uM at pH 7.4 after 24 hrs by Griess method relative to control; format: physicochemical; conditions: buffer, pH 7.4, 24 h
Summary of the method: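 Test compound at 100 µM in phosphate buffer pH 7.4, alone or with 90 µL rat serum added, incubated 37 °C for 24 h. Griess reagent added, then 30 min at 37 °C with gentle shaking; absorbance read at 540 nm and blank-corrected. Nitrite quantified against an NaNO2 calibration curve and expressed as % of a theoretical 1 mol NO per mol nitrate; n = 3.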

[10] = test system: Rattus norvegicus; experiment: Toxicity in Wistar rat assessed as liver weight at 1 umol/100 g body weight, ip relative to control; format: organism-based; conditions: in vivo
[11] = test system: Rattus norvegicus; experiment: Toxicity in Wistar rat assessed as lipidperoxidation product level in brain at 6 umol/100 g body weight, ip by fluorometric analysis relative to control; format: organism-based; conditions: in vivo; summary of the method: as §2
[12] = test system: Rattus norvegicus; experiment: Toxicity in Wistar rat assessed as protein content in liver at 1 umol/100 g body weight, ip by Biuret method relative to control; format: organism-based; conditions: in vivo; summary of the method: as §1
[13] = test system: Rattus norvegicus; experiment: Toxicity in Wistar rat assessed as ethoxycoumarin-O-deethylation activity in liver measured as 7-hydroxycoumarin level at 6 umol/100 g body weight, ip by fluorometric analysis relative to control; format: organism-based; conditions: in vivo
[14] = test system: Rattus norvegicus; experiment: Toxicity in Wistar rat assessed as protein content in liver at 6 umol/100 g body weight, ip by Biuret method relative to control; format: organism-based; conditions: in vivo; summary of the method: as §1
[15] = test system: Rattus norvegicus; experiment: Toxicity in Wistar rat assessed as GSSG level in kidney at 1 umol/100 g body weight, ip by fluorometric analysis relative to control; format: organism-based; conditions: in vivo; summary of the method: as §2
[16] = test system: Rattus norvegicus; experiment: Toxicity in Wistar rat assessed as ethylmorphine-N-demethylation activity in liver measured as formaldehyde level at 6 umol/100 g body weight, ip by photometric analysis relative to control; format: organism-based; conditions: in vivo
[17] = test system: Rattus norvegicus; experiment: Toxicity in Wistar rat scopolamine-induced cognition impairment model assessed as change in movement at 1 umol/100 g body weight, ip; format: organism-based; conditions: in vivo
Summary of the method: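 60-day-old female Wistar rats were trained in an eight-arm radial maze to no errors in under 60 s on 3 consecutive days; each rat served as its own control. Compound in saline was given i.p., then scopolamine (0.05 mg/100 g, saline, i.p.) 5 min later. Errors plus baits not found after 10 min and total searching time were recorded before and 20, 60 and 120 min after scopolamine; n = 14, mean ± SEM.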

[18] = target: Amyloid-beta precursor protein (Homo sapiens) (UniProt P05067); experiment: Inhibition of amyloid beta (1 to 42) aggregation (unknown origin) at 50 uM after 1 hr by thioflavin T fluorescence assay relative to control
Chain of Amyloid-beta precursor protein (Homo sapiens) (P05067 whole entry): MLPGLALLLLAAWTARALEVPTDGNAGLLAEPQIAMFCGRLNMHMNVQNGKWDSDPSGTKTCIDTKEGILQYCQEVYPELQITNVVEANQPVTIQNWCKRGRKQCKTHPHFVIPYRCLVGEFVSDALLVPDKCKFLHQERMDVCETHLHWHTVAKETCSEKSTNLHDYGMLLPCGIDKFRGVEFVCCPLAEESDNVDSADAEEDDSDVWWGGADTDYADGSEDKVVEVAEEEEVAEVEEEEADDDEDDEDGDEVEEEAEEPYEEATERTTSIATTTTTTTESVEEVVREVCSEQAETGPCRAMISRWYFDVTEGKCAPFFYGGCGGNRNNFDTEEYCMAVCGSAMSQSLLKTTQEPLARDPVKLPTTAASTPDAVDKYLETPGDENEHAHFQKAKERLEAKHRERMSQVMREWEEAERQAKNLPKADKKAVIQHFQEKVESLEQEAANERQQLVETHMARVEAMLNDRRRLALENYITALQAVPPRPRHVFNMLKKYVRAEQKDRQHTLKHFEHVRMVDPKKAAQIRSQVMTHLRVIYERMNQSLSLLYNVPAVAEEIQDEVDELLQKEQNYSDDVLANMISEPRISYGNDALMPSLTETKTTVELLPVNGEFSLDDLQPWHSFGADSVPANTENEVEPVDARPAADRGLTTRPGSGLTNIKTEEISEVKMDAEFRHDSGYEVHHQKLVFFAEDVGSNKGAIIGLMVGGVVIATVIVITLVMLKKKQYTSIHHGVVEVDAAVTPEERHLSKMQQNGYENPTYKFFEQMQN
Summary of the method: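 Aβ42 stock (200 µM in DMSO) centrifuged 12,000 rpm for 10 min; supernatant used. Compound (2 µL of 0.2–4.0 mM DMSO stock) and 2 µL Aβ42 stock added to 76 µL PBS pH 7.4, incubated 1 h at room temperature. 80 µL of 5 µM ThT in 50 mM glycine-NaOH pH 8.5 then added; fluorescence read at excitation 430 nm, emission 488 nm.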

[19] = test system: Rattus norvegicus; experiment: Toxicity in Wistar rat assessed as body weight at 6 umol/100 g body weight, ip relative to control; format: organism-based; conditions: in vivo
[20] = test system: Rattus norvegicus; experiment: Toxicity in Wistar rat assessed as GSH level in liver at 1 umol/100 g body weight, ip by fluorometric analysis relative to control; format: organism-based; conditions: in vivo
[21] = test system: Rattus norvegicus; experiment: Toxicity in Wistar rat assessed as lipidperoxidation product level in liver at 6 umol/100 g body weight, ip relative to control; format: organism-based; conditions: in vivo
[22] = test system: Rattus norvegicus; experiment: Toxicity in Wistar rat assessed as kidney weight at 6 umol/100 g body weight, ip relative to control; format: organism-based; conditions: in vivo
[23] = test system: Rattus norvegicus; experiment: Antialzheimer activity in Wistar rat scopolamine-induced cognition impairment model assessed as total exploration time at 1 umol/100 g body weight, ip treated for 5 mins prior to scopolamine-challenge by eight-arm radial maze test relative to control; format: functional; summary of the method: as §3
[24] = test system: Rattus norvegicus; experiment: Toxicity in Wistar rat assessed as change in movement at 1 umol/100 g body weight, ip; format: organism-based; conditions: in vivo
[25] = test system: Rattus norvegicus; experiment: Toxicity in Wistar rat assessed as liver weight at 6 umol/100 g body weight, ip relative to control; format: organism-based; conditions: in vivo

For `COc1ccc2c(c1)oc1cccc(CN(C(=O)CCO[N+](=O)[O-])C(C)C)c12`, the Activity [1] was “Dose-dependent effect”, the Activity [2] was 645 µg/g and the Activity [3] was 114 pmol/mg/min. The Activity [4] was 2482 µg/g, the Activity [5] was 84.8 µg/g and the Activity [6] was 79.1 µg/g. The Activity [7] was “Active”, the Activity [8] was 1483 µg/g and the Activity [9] was 4.8%. For the same compound, the Activity [10] was 7.6 g, the Activity [11] was 156 nmol/g and the Activity [12] was 66.4 mg/mL. For the same compound, the Activity [13] was 178 pmol/mg/min, the Activity [14] was 64.7 mg/mL and the Activity [15] was 161 µg/g. The Activity [16] was 0.52 nmol/mg/min, the Activity [17] was “Non-toxic” and the inhibition [18] was 19%. It also gave an Activity [19] of 259 g, an Activity [20] of 2542 µg/g and an Activity [21] of 63.9 nmol/g. The Activity [22] was 0.84 g, the Time [23] was 175 s and the Activity [24] was “Non-toxic”. It also gave an Activity [25] of 8 g.
